Data on one molecule can be found in publication PMC3581696 (The Journal of General Physiology, 2013).

This experiment has as its target T1, mEAG1 Δ2–173 channels (Mus musculus, UniProt Q60603).
T1 sequence (Q60603 with tags, fused parts or gaps): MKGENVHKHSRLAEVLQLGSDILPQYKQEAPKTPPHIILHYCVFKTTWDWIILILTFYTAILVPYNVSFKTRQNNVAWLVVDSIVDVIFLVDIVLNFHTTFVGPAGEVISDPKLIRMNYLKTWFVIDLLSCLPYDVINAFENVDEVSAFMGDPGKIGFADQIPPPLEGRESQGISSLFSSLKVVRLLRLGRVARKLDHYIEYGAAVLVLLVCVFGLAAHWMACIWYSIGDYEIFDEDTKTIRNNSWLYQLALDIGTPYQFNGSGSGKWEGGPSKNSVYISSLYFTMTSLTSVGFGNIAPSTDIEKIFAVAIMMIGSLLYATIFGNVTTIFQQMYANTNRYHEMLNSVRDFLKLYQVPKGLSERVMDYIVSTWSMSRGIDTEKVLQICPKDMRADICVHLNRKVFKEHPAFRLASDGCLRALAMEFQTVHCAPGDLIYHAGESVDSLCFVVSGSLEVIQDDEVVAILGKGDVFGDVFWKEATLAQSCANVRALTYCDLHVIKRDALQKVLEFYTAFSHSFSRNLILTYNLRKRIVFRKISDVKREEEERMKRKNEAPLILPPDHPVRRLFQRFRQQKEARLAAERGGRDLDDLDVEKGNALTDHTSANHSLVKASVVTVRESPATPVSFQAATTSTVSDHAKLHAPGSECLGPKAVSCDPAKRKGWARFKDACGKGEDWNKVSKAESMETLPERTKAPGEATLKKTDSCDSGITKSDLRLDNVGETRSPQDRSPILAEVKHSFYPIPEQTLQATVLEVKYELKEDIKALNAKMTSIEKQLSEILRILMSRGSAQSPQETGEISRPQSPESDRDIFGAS
In words: Inside-out patch-clamp of amino-terminal deletion mutant channels. Type of experiment: cell-based. An outline of the steps:
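Δ2–173 mEAG1 was expressed in Xenopus oocytes and recorded in inside-out patches in symmetric 130 mM KCl/HEPES/EDTA, pH 7.2, held at −100 mV. Steps of 3 s from −100 to +100 mV (20-mV increments) returned to −100 mV for 1 s, with 0 or 30 µM flavonoid. Conductance–voltage data were fit with a product of two Boltzmann functions, with inactivation parameters and activation slope held fixed. The −100 mV tail after a step to −40 mV was fit with a single exponential.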
For orientation: In patch-clamp work, channel activity is measured electrically.

In the case of `O=c1c(O)c(-c2ccc(O)c(O)c2)oc2cc(O)ccc12` [Fisetin, 2-(3,4-dihydroxyphenyl)-3,7-dihydroxychromen-4-one], the “increase of peak conductance after a step to −40 mV” value (30 µM fisetin, average) worked out at 1.7 fold. Besides, the “time constant of deactivation” value (with 30 µM fisetin, after a step to −40 mV, 117 ± 1 ms without, n = 3) was 375 ± 36 ms. In addition, for the setting “with 30 µM fisetin, tail at −100 mV after step to −40 mV, 116 ms without”, the “time constant of deactivation (tail currents of Fig. 5 C)” value was determined as 239 ms.
